Measured values of several laboratories.
Lines come from different studies, so protocols differ.
Target: Tyrosine-protein kinase BTK (BTK, Homo sapiens, UniProt Q06187)

| SMILES | test | conditions | inhibition [%] |
| --- | --- | --- | --- |
| CNC(=O)c1cc(Oc2ccc(NC(=O)Nc3ccc(Cl)c(C(F)(F)F)c3)cc2)ccn1 | enzyme activity, inhibitor | 0.3 µM | 1 |
| CNC(=O)c1cc2c(Oc3ccc(NC(=O)C4(C(=O)Nc5ccc(F)cc5)CC4)cc3)ccnc2cc1OC | enzyme activity, inhibitor, radiometric | 1 µM | 94 |
| CC#CC(=O)N1CCC[C@H]1c1nc(-c2ccc(C(=O)Nc3ccccn3)cc2)c2c(N)nccn12 | enzyme activity, inhibitor, radiometric | 0.1 µM | 83 |
| CNCc1ccc(-c2cc(-c3nc(-c4ccc(S(=O)(=O)C(C)C)cc4)cnc3N)on2)cc1 | enzyme activity, inhibitor | 2 µM | 6 |
| CN(C)C1CCN(CC#Cc2nn(C3CCCC3)c3nc(NCc4ccccc4)ncc23)C1 (stereo not drawn) | enzyme activity, inhibitor, FRET | 0.1 µM | 8 |
| Cc1ccc(Nc2nccc(N(C)c3ccc4c(C)n(C)nc4c3)n2)cc1S(N)(=O)=O | enzyme activity, inhibitor | 10 µM | 72 |
| CC/C(=N\NC(=O)NCc1cccc(O)c1)c1ccc(O)c(C)c1O | enzyme activity, inhibitor | 0.1 µM | -0.2 |
| CCN(CC)CCNC(=O)c1c(C)[nH]c(/C=C2\C(=O)Nc3ccc(F)cc32)c1C | enzyme activity, inhibitor | 10 µM | 85 |
| CCN(CC)CCNC(=O)c1c(C)[nH]c(/C=C2\C(=O)Nc3ccc(F)cc32)c1C | binding, competition with immobilised ligand | 0.1 µM | 91.3 |
| CS(=O)(=O)Nc1cccc(-c2csc(NC(=O)CSc3nc4nccnc4c(=O)n3CCc3ccccc3)n2)c1 | enzyme activity, inhibitor | 10 µM | 3 |
| COc1cc2ncnc(Nc3ccc(Oc4ccccc4)c(C)c3C)c2cc1OC | enzyme activity, inhibitor | 1 µM | 33 |
| CNc1cccc2cc(C(=O)Nc3ccc(C(=O)O)cc3)c(=O)[nH]c12 | enzyme activity, inhibitor | 10 µM | 2.1 |
